The source made the active and inactive calls. The calls are words filed in the database; no cut-off is given here.
Columns and labels:
[1] = system: Influenza A virus; assay: Antiviral activity against Influenza A virus A/WSN/33(H1N1) infected in MDCK cells assessed as s reduction in cytopathic effect after 40 hrs incubation by CellTiter-Glo assay relative to control; type: functional, A/WSN/1933(H1N1)
How it was run: (§1)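 MDCK cells seeded in 96-well plates and grown overnight, then infected with A/WSN/33 (H1N1) at MOI 0.1. Cells were kept in DMEM with 1% FBS, test compound, 2 µg/mL TPCK-trypsin and 1% DMSO final. After 40 h, cell viability was read by CellTiter-Glo luminescence to measure CPE reduction.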

[2] = system: Influenza A virus; assay: Antiviral activity against Influenza A virus A/WSN/33(H1N1) infected in MDCK cells assessed as s reduction in cytopathic effect after 40 hrs incubation by CellTiter-Glo assay; type: functional, organism-based; conditions: A/WSN/1933(H1N1); how it was run: as §1
[3] = Cytotoxicity against MDCK cells after 40 hrs incubation by CellTiter-Glo assay; type: cell-based, Canis lupus familiaris; conditions: dog
How it was run: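 Uninfected MDCK cells were grown overnight in 96-well plates in 1% FBS medium. They were exposed to increasing compound concentrations for 40 h, and viability was read by CellTiter-Glo luminescence.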

[4] = system: Influenza A virus; assay: Antiviral activity against Influenza A virus A/WSN/33(H1N1)) infected in MDCK cells assessed as inhibition of virus infection at early stage after 2 hrs post infection by time of addition assay; type: functional, organism-based; conditions: A/WSN/1933(H1N1)
How it was run: (§2)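 Cells were seeded in 6-well plates at 5 × 10^5 per well 24 h before infection and kept at 37 °C, 5% CO2. They were infected with WSN at MOI 1. Compound was present during 0-10, 0-2, 2-5, 5-8 or 8-10 h post infection. Lysates were Western-blotted for viral NP, with GAPDH probed and DMSO as control.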

[5] = system: Red blood cell; assay: Inhibition of hemagglutinin in Influenza A virus A/WSN/33(H1N1)) assessed as reduction in virus-induced agglutination of chicken red blood cells pretreated for 1 hr followed by further incubated for 1 hr; type: cell-based; conditions: Influenza A virus (A/WSN/1933(H1N1))
How it was run: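 Haemagglutination inhibition: compound was 3-fold serially diluted in saline and mixed with an equal volume of WSN virus (2 HA units) in V-bottom wells. Freshly prepared chicken RBC (1% v/v in saline) were added and incubated at room temperature. cRBC aggregation was scored visually, with anti-HA antibody as comparator.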

[6] = Binding affinity to recombinant influenza A virus A hemagglutinin by SPR assay
How it was run: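 SPR used HA immobilized to about 16,000 RU. Compounds were injected as analytes at various concentrations in PBS-P running buffer (10 mM phosphate, 2.7 mM KCl, 137 mM NaCl, 0.05% P20, pH 4.5). Flow was 30 µL/min, with 60 s contact and 60 s dissociation, giving KD.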

[7] = system: Influenza A virus; assay: Antiviral activity against Influenza A virus A/WSN/33(H1N1)) infected in MDCK cells assessed as suppression of viral genome replication after 8 to 10 hrs post infection by time of addition assay; type: functional, organism-based; conditions: A/WSN/1933(H1N1), time 8-10 hrs; how it was run: as §2
[8] = system: Influenza A virus; assay: Antiviral activity against Influenza A virus A/WSN/33(H1N1)) infected in MDCK cells assessed as suppression of viral genome translation after 8 to 10 hrs post infection by time of addition assay; type: functional, organism-based; conditions: A/WSN/1933(H1N1), time 8-10 hrs; how it was run: as §2
[9] = system: Influenza A virus; assay: Antiviral activity against Influenza A virus A/WSN/33(H1N1)) infected in MDCK cells assessed as suppression of virion assembly and release after 8 to 10 hrs post infection by time of addition assay; type: functional, organism-based; conditions: A/WSN/1933(H1N1), time 8-10 hrs; how it was run: as §2
[10] = system: Influenza A virus; assay: Antiviral activity against Influenza A virus A/WSN/33(H1N1)) infected in MDCK cells assessed as inhibition rate at 50 uM by co-treatment assay; type: functional, A/WSN/1933(H1N1); parameters: scale not given: the % may be the effect or the level left
[11] = system: Influenza A virus; assay: Antiviral activity against Influenza A virus A/WSN/33(H1N1)) infected in MDCK cells assessed as inhibition rate by pretreated virus at 50 uM; type: functional, A/WSN/1933(H1N1); parameters: scale not given: the % may be the effect or the level left

SMILES | inhibition (INH) [1] [%] | EC50 [2] [µM] | CC50 at 40 h [3] [µM] | other results
CC1(C)CC[C@]2(C(=O)NC[C@H](O)[C@H]3OC(=O)C(OCc4ccccc4)=C3OCc3ccccc3)[C@H](O)C[C@]3(C)C(=CC[C@@H]4[C@@]5(C)CC[C@H](O)C(C)(C)[C@@H]5CC[C@]43C)[C@@H]2C1 | 71.1 | 30.3 | > 200 | –
CC1(C)CC[C@]2(C(=O)NCc3cn(C[C@H](O)[C@H]4OC(=O)C(OCc5ccccc5)=C4OCc4ccccc4)nn3)[C@H](O)C[C@]3(C)C(=CC[C@@H]4[C@@]5(C)CC[C@H](O)C(C)(C)[C@@H]5CC[C@]43C)[C@@H]2C1 | 87 | 56.6 | > 200 | –
CC1(C)CC[C@]2(C(=O)NC[C@H](O)[C@H]3OC(=O)C(OCc4ccccc4)=C3OCc3ccccc3)CC[C@]3(C)C(=CC[C@@H]4[C@@]5(C)CC[C@H](O)C(C)(C)[C@@H]5CC[C@]43C)[C@@H]2C1 | 81.9 | 25.3 | > 200 | –
CC1(C)CC[C@]2(C(=O)NC[C@H](O)[C@H]3OC(=O)C(O)=C3O)CC[C@]3(C)C(=CC[C@@H]4[C@@]5(C)CC[C@H](O)C(C)(C)[C@@H]5CC[C@]43C)[C@@H]2C1 | – | – | 41.9 | –
C=C(C)[C@@H]1CC[C@@]2(C(=O)NCc3cn(C[C@H](O)[C@H]4OC(=O)C(OC)=C4OC)nn3)[C@H]1[C@H]1CC[C@@H]3[C@@]4(C)CC[C@H](O)C(C)(C)[C@@H]4CC[C@@]3(C)[C@]1(C)C[C@H]2O | – | – | 43.9 | –
COC1=C(OC)[C@@H]([C@@H](O)Cn2cc(CNC(=O)[C@]34CCC(C)(C)C[C@H]3C3=CC[C@@H]5[C@@]6(C)CC[C@H](O)C(C)(C)[C@@H]6CC[C@@]5(C)[C@]3(C)CC4)nn2)OC1=O | – | – | 19.6 | –
COC1=C(OC)[C@@H]([C@@H](O)Cn2cc(CNC(=O)[C@]34CC[C@@H](C)[C@H](C)[C@H]3C3=CC[C@@H]5[C@@]6(C)CC[C@H](O)C(C)(C)[C@@H]6CC[C@@]5(C)[C@]3(C)C[C@H]4O)nn2)OC1=O | – | – | 52.5 | –
C=C(C)[C@@H]1CC[C@]2(C(=O)NC[C@H](O)[C@H]3OC(=O)C(OCc4ccccc4)=C3OCc3ccccc3)CC[C@]3(C)[C@H](CC[C@@H]4[C@@]5(C)CC[C@H](O)C(C)(C)[C@@H]5CC[C@]43C)[C@@H]12 | 89.6 | 23.7 | > 200 | –
CC1(C)CC[C@]2(C(=O)NCc3cn(C[C@H](O)[C@H]4OC(=O)C(O)=C4O)nn3)[C@H](O)C[C@]3(C)C(=CC[C@@H]4[C@@]5(C)CC[C@H](O)C(C)(C)[C@@H]5CC[C@]43C)[C@@H]2C1 | – | – | 59.3 | –
C=C(C)[C@@H]1CC[C@]2(C(=O)NCc3cn(C[C@H](O)[C@H]4OC(=O)C(OCc5ccccc5)=C4OCc4ccccc4)nn3)CC[C@]3(C)[C@H](CC[C@@H]4[C@@]5(C)CC[C@H](O)C(C)(C)[C@@H]5CC[C@]43C)[C@@H]12 | 89.6 | 8.7 | > 200 | Activity [4]: Active; inhibition [5]: Dose-dependent effect; Kd [6]: 3.76 µM; Activity [7]: Active; Activity [8]: Active; Activity [9]: Active; Activity [10]: 75%; Activity [11]: 87%
CC1(C)CC[C@]2(C(=O)NCc3cn(C[C@H](O)[C@H]4OC(=O)C(O)=C4O)nn3)CC[C@]3(C)C(=CC[C@@H]4[C@@]5(C)CC[C@H](O)C(C)(C)[C@@H]5CC[C@]43C)[C@@H]2C1 | – | – | 46.8 | –
CC1(C)CC[C@]2(C(=O)NCc3cn(C[C@H](O)[C@H]4OC(=O)C(OCc5ccccc5)=C4OCc4ccccc4)nn3)CC[C@]3(C)C(=CC[C@@H]4[C@@]5(C)CC[C@H](O)C(C)(C)[C@@H]5CC[C@]43C)[C@@H]2C1 | 91.3 | 19.2 | > 200 | –
CC1(C)CC[C@]2(C(=O)NC[C@H](O)[C@H]3OC(=O)C(O)=C3O)[C@H](O)C[C@]3(C)C(=CC[C@@H]4[C@@]5(C)CC[C@H](O)C(C)(C)[C@@H]5CC[C@]43C)[C@@H]2C1 | – | – | 29.7 | –
COC1=C(OC)[C@@H]([C@@H](O)Cn2cc(CNC(=O)[C@]34CCC(C)(C)C[C@H]3C3=CC[C@@H]5[C@@]6(C)CC[C@H](O)C(C)(C)[C@@H]6CC[C@@]5(C)[C@]3(C)C[C@H]4O)nn2)OC1=O | – | – | 5.6 | –
C[C@H]1[C@H](C)CC[C@]2(C(=O)NC[C@H](O)[C@H]3OC(=O)C(OCc4ccccc4)=C3OCc3ccccc3)CC[C@]3(C)C(=CC[C@@H]4[C@@]5(C)CC[C@H](O)C(C)(C)[C@@H]5CC[C@]43C)[C@H]12 | 88.1 | 26.4 | > 200 | –
CC(C)[C@@H]1CC[C@]2(C(=O)NC[C@H](O)[C@H]3OC(=O)C(O)=C3O)CC[C@]3(C)[C@H](CC[C@@H]4[C@@]5(C)CC[C@H](O)C(C)(C)[C@@H]5CC[C@]43C)[C@@H]12 | 84.4 | 35.6 | > 200 | –
CCOC(=O)C1=C[C@@H](OC(CC)CC)[C@H](NC(C)=O)[C@@H](N)C1.O=P(O)(O)O [OSELTAMIVIR PHOSPHATE] | 86.5 | 12.5 | > 200 | –
C=C(C)[C@@H]1CC[C@]2(C(=O)NCc3cn(C[C@H](O)[C@H]4OC(=O)C(O)=C4O)nn3)CC[C@]3(C)[C@H](CC[C@@H]4[C@@]5(C)CC[C@H](O)C(C)(C)[C@@H]5CC[C@]43C)[C@@H]12 | 93.1 | 41.3 | > 200 | Kd [6]: 8.04 µM
C[C@H]1[C@H](C)CC[C@]2(C(=O)NCc3cn(C[C@H](O)[C@H]4OC(=O)C(OCc5ccccc5)=C4OCc4ccccc4)nn3)CC[C@]3(C)C(=CC[C@@H]4[C@@]5(C)CC[C@H](O)C(C)(C)[C@@H]5CC[C@]43C)[C@H]12 | 90.8 | 25.7 | > 200 | –
C[C@H]1[C@H](C)CC[C@]2(C(=O)NCc3cn(C[C@H](O)[C@H]4OC(=O)C(O)=C4O)nn3)[C@H](O)C[C@]3(C)C(=CC[C@@H]4[C@@]5(C)CC[C@H](O)C(C)(C)[C@@H]5CC[C@]43C)[C@H]12 | – | – | 41.1 | –
